Residue numbers refer to the chain shown, from its start. Like-named read-outs stand apart in the source and are kept apart here.
Columns and labels:
M2–M5 [1] = test: M2–M5 selectivity, full CRCs in HTS high-expressing CHO cell lines; assay type: cell-based, rat; settings: read-out: M2–M5 EC50s; HTS high-expressing CHO cell line; average of at least three determinations
TREx293-hM1 cells [2] = system: TREx293-hM1 cells
[3] = system: NMDA receptor currents in hippocampal CA1 pyramidal cells; settings: cited from earlier work
[4] = system: 68 GPCRs, ion channels and transporters (including all the BARs); settings: 10 µM; cited from earlier work
TREx293-hM1 cells [5] = settings: in cell culture; cited from earlier work
M2–M5 [6] = settings: read-out: EC50 versus M2–M5; ML071 probe data; cited from earlier work
M1 [7] = biological target: T1, M1 (Rattus norvegicus, UniProt P08482); test: functional M1 agonist assay in rat HTS high-expressing CHO cell line; assay type: cell-based; settings: 10 µM M1 single point screen
T1 sequence (P08482 1-460): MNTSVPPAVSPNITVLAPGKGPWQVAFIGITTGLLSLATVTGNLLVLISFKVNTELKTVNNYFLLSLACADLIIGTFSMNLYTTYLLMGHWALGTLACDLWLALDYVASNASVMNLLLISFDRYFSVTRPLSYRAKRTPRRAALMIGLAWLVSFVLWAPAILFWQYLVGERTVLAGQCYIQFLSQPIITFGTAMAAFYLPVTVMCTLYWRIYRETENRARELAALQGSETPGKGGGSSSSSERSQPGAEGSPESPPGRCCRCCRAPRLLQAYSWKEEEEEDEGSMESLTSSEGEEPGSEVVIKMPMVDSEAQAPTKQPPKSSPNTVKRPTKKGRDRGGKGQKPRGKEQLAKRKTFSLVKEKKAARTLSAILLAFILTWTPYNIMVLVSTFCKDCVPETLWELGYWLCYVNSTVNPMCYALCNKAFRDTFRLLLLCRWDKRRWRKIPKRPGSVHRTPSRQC

intrinsic clearance, rat = assay type: in vitro ADME
D2 receptor = D2 receptor (Homo sapiens, UniProt P14416); test: functional D2 antagonism CRC; assay type: cell-based
Chain of D2 receptor (P14416 whole entry): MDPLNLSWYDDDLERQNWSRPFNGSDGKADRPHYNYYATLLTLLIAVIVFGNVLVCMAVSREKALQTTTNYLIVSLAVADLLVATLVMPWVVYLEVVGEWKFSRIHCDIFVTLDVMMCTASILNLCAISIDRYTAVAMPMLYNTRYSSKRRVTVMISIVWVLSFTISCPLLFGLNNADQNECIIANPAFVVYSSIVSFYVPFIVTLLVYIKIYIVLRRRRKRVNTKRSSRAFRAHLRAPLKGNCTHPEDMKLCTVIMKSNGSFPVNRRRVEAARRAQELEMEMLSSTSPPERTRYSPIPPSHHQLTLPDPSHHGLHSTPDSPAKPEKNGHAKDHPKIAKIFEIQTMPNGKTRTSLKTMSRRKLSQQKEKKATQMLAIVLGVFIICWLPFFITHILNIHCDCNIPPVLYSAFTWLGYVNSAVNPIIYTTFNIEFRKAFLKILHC

[8] = system: NMDA receptor currents in hippocampal CA1 pyramidal cells; test: potentiation of NMDA receptor currents, whole cell recording; assay type: cell-based; settings: 30 µM
Procedure, shortened: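 Whole-cell recording of NMDA-evoked currents in hippocampal CA1 pyramidal cells. Current amplitude was normalized and followed over time before, during and after application of 30 µM test compound.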

[9] = system: 68 GPCRs, ion channels and transporters (including all the BARs); test: radioligand binding panel of 68 GPCRs, ion channels and transporters; settings: 10 µM
M1 [10] = biological target: T2, M1 (Homo sapiens, UniProt P11229); test: M1 agonist assay in new cell lines with expression resembling native levels; assay type: cell-based, rat and human; settings: new cell lines with expression more closely resembling native levels
T2 sequence (P11229 1-460): T1 sequence (P08482 1-460) with V5A, S254T, S309P, K320R, G337A, V413I

oral plasma:brain level = assay type: in vivo, male Sprague-Dawley rats; settings: 10 mg/kg oral, 90 minute endpoint, individual animal
[11] = intrinsic clearance, human; assay type: in vitro ADME

## CCOC(=O)N1CCC(N2CCC[C@@H](NC(=O)c3ccc(F)cc3C)C2)CC1 [20a]
M2–M5 [1]
  EC50: > 10 µM

## CCOC(=O)N1CCC(N2CCC[C@@H](NC(=O)c3ccccc3)C2)CC1 [20b]
M2–M5 [1]
  EC50: > 10 µM

## CCOC(=O)N1CCC(N2CCC[C@@H](NC(=O)c3cccc(F)c3)C2)CC1 [20c]
M2–M5 [1]
  EC50: > 10 µM

## CCOC(=O)N1CCC(N2CCC[C@@H](NC(=O)c3cccc(OC)c3)C2)CC1 [20d]
M2–M5 [1]
  EC50: > 10 µM

## CCOC(=O)N1CCC(N2CCC[C@@H](NC(=O)c3ccc(F)c(F)c3)C2)CC1 [20e]
M2–M5 [1]
  EC50: > 10 µM

## CCOC(=O)N1CCC(N2CCC[C@@H](NC(=O)c3ccc(C)cc3)C2)CC1 [20f]
M2–M5 [1]
  EC50: > 10 µM

## CCOC(=O)N1CCC(N2CCC[C@@H](NC(=O)C3CCCCC3)C2)CC1 [20g]
M2–M5 [1]
  EC50: > 10 µM

## CCOC(=O)N1CCC(N2CCC[C@@H](NC(=O)c3cccs3)C2)CC1 [20h]
M2–M5 [1]
  EC50: > 10 µM

## CCOC(=O)N1CCC(N2CCC[C@@H](NC(=O)c3ccc(OC)cc3)C2)CC1 [20i]
M2–M5 [1]
  EC50: > 10 µM

## CCOC(=O)N1CCC(N2CCC[C@@H](NC(=O)c3ccccc3Cl)C2)CC1 [20j]
M2–M5 [1]
  EC50: > 10 µM

## CCOC(=O)N1CCC(N2CCC[C@@H](NC(=O)C3CCCC3)C2)CC1 [20k]
M2–M5 [1]
  EC50: > 10 µM

## C[N+](C)(C)CCOC(N)=O.[Cl-] [carbachol]
TREx293-hM1 cells [2]
  increase in soluble APP (sAPPα): significant increase

## CCOC(=O)N1CCC(NCCNC(=O)c2ccccc2C)CC1 [compound 8]
[3]
  effect on NMDA receptor currents: potentiated NMDA receptor currents
M2–M5 [1]
  EC50: > 30 µM
[4]
  activity in radioligand binding panel: ≤ 50%
TREx293-hM1 cells [5]
  soluble APP (sAPPα): significant increase
M2–M5 [6]
  EC50: > 30 µM

## CCOC(=O)N1CCC(N2CCN(C(=O)c3ccccc3C)CC2)CC1 [compound 13]
M1 [7]
  M1 activation: less than 30%

## CCOC(=O)N1CCC(N2C[C@@H]3C[C@H]2CN3C(=O)c2ccccc2C)CC1 [compound 14]
M1 [7]
  M1 activation: less than 30%

## CCOC(=O)N1CCC(N2C[C@H]3CN(C(=O)c4ccccc4C)C[C@H]3C2)CC1 [compound 15]
M1 [7]
  M1 activation: less than 30%

## CCOC(=O)N1CCC(N2CCC[C@H](NC(=O)c3ccccc3C)C2)CC1 [compound 16]
M1 [7]
  M1 activation: inactive

## CCOC(=O)N1CCC(N2CCC[C@@H](NC(=O)c3ccccc3C)C2)CC1 [compound 17]
Intrinsic clearance, rat
  CLint scaled: 23.4 mL/min/kg
D2 receptor
  functional activity at the D2 receptor: no functional activity
[8]
  persistence of potentiation after washout: 10 min
[8]; listed as VU0364572
  effect on NMDA receptor currents: potentiates NMDA receptor currents
M2–M5 [1]
  EC50: > 30 µM
[9]
  inhibition in radioligand binding panel: ≤ 30%
M1 [10]
  ACh Max versus high-expressing HTS lines: slightly lower ACh Max
M1 [7]
  M1 activation: full activation of M1
Oral plasma:brain level
  Brain: 1.89 µM
  Brain:Plasma: 1.17
  Plasma: 1.62 µM
Oral plasma:brain level; male, Sprague-Dawley, rat, brain, oral, 10 mg/kg
  concentration at 90 min: 2230 nM
Oral plasma:brain level; male, Sprague-Dawley, rat, brain/plasma, po, 10 mg/kg, Brain:Plasma
  Kp at 1.5 h: 1.54
[11]
  CLint scaled: 11.2 mL/min/kg

Source: PMC3190051 (Bioorganic & medicinal chemistry letters, 2011)
